Here are results for five compounds from ChEMBL document CHEMBL3046718, “Synthesis and herbicidal activity of 5-(4-hydroxybenzyl)-2-thioxoimidazolidin-4-one esters” (2011).

Common to all, as to format: functional
For test [1], the system named is Stellaria media. In words: Herbicidal activity against Stellaria media at 1000 g/ha treated as pre-emergence under greenhouse condition.
In test [2] the test system is Zea mays. Description: Herbicidal activity against Zea mays (maize) assessed as inhibition of root growth at 200 ug/ml relative to control. The following applies: read-out: GI. In short, it runs like this: (§1)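 Seedlings were grown in an illumination incubator from ten Zea mays seeds or five Triticum aestivum seeds per plate, on filter paper wetted with 2 mL of test solution at 200 mg/L. Distilled water served as blank and metazachlor as positive control. Inhibitory ratio (0–100%) was scored against distilled water.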

The next test relates to Arabidopsis thaliana. In words: Herbicidal activity against Arabidopsis thaliana assessed as inhibition of seed germination at 200 ug/ml relative to control. In short, it runs like this:
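Five sterilized Arabidopsis thaliana […] per well in 24-well sterile plates, each with 100 μL of test solution at 200 mg/L, grown in an illumination incubator. Distilled water served as blank and metazachlor as positive control. Inhibitory ratio (0–100%) was scored against distilled water.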

Test [3] has as its system Echinochloa crus-galli. Description: Herbicidal activity against Echinochloa crus-galli (barnyard grass) at 1000 g/ha treated as post-emergence under greenhouse condition.
The subject of test [4] is Setaria viridis. Description: Herbicidal activity against Setaria viridis (green foxtail) at 1000 g/ha treated as post-emergence under greenhouse condition.
Test [5] deals with Stellaria media. In words: Herbicidal activity against Stellaria media at 1000 g/ha treated as post-emergence under greenhouse condition.
For test [6], the system named is Triticum aestivum. Description: Herbicidal activity against Triticum aestivum (wheat) assessed as inhibition of height growth at 200 ug/ml relative to control. The following applies: read-out: GI. The gist of the method: as §1
In test [7] the test system is Triticum aestivum. Description: Herbicidal activity against Triticum aestivum (wheat) assessed as inhibition of root growth at 200 ug/ml relative to control. Particulars: read-out: GI. The gist of the method: as §1
Test [8] has as its system Zea mays. Description: Herbicidal activity against Zea mays (maize) assessed as inhibition of height growth at 200 ug/ml relative to control. Particulars: read-out: GI. The gist of the method:
as §1

For test [9], the system named is Echinochloa crus-galli. In words: Herbicidal activity against Echinochloa crus-galli (barnyard grass) at 1000 g/ha treated as pre-emergence under greenhouse condition.
The test system of test [10] is Setaria viridis. Description: Herbicidal activity against Setaria viridis (green foxtail) at 1000 g/ha treated as pre-emergence under greenhouse condition.

For orientation: inhibition means the share of the control response that was lost under treatment. Take `O=C(Cc1cccc2ccccc12)Oc1ccc(CC2NC(=S)NC2=O)cc1` (configuration not stated): the inhibition at 1000 g/ha in the test with Stellaria media [1] was 60%; in the test on Echinochloa crus-galli [3], 0%; with Setaria viridis [4] it was 0%; in the test on Stellaria media [5], 0%; with Echinochloa crus-galli [9], 50%; in the test on Setaria viridis [10], 50%. Moreover, the inhibition of growth at 200 µg/mL with Zea mays [2] amounted to 88%; in the test with Triticum aestivum [6], 100%; with Triticum aestivum [7], 56.7%; in the test on Zea mays [8], 77.4%. For the same compound, the inhibition at 200 µg/mL with Arabidopsis thaliana is 10%.
Regarding `CC(=O)Oc1ccc(CC2NC(=S)NC2=O)cc1` (configuration not stated), the inhibition of growth at 200 µg/mL is -6.7% in the test with Zea mays [2], -3.6% with Triticum aestivum [6], 20.9% with Triticum aestivum [7] and -14.5% in the test with Zea mays [8]. Besides, the inhibition at 200 µg/mL in the test with Arabidopsis thaliana was 10%.
Taken in the same sequence, the figures for `O=C(Oc1ccc(CC2NC(=S)NC2=O)cc1)c1ccc(F)cc1` (configuration not stated) were 66.3%, -22.9%, -8.5%, 32.8% and 20%.
As for `O=C(Oc1ccc(CC2NC(=S)NC2=O)cc1)c1ccc([N+](=O)[O-])cc1` (configuration not stated), the inhibition at 1000 g/ha in the test with Stellaria media [1] is 60%; in the test on Echinochloa crus-galli [3], 0%; with Setaria viridis [4], 0%; in the test with Stellaria media [5] it was 0%; in the test with Echinochloa crus-galli [9] it was 50%; with Setaria viridis [10], 50%. Besides, the inhibition of growth at 200 µg/mL with Zea mays [2] was 100%; in the test with Triticum aestivum [6] it was -24.6%; with Triticum aestivum [7], -25.8%; with Zea mays [8] it was 100%. For the same compound, the inhibition at 200 µg/mL in the test with Arabidopsis thaliana stood at 40%.
As to `Cc1cccc(C)c1N(Cn1cccn1)C(=O)CCl` [METAZACHLOR], the inhibition of growth at 200 µg/mL in the test on Zea mays [2] came out at 83%; with Triticum aestivum [6], 78.6%; with Triticum aestivum [7], 77.7%; in the test on Zea mays [8], 79%. For the same compound, the inhibition at 200 µg/mL with Arabidopsis thaliana stood at 70%.
